The source of these data is ChEMBL document CHEMBL1153431, “Potent inhibitors of pro-inflammatory cytokine production produced by a marine-derived bacterium” (J Med Chem, 2009).

Some results are limits rather than exact numbers.

The nature of series [1]: Inhibition of pro-inflammatory cytokine IL5 production in ovalbumin-stimulated BALB/c mouse TH2 cells at 5 nM after 48 hrs by sandwich-ELISA relative to control. Type of series: functional. Also on record: scale not given: the % may be the effect or the level left. An outline of the steps: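 Splenocytes from female BALB/c mice (6-8 weeks) were used, taken after weekly subcutaneous immunisation for 4 weeks with 25 µg OVA on 1 mg alum in PBS. Cells were held at 1.3 × 10^6 cells/mL in RPMI-1640 and given compound in DMSO plus OVA for 48 h. Controls were DMSO ± OVA wells. Supernatant IL-5 was read by colorimetric sandwich ELISA.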
A general note: An ELISA detects its analyte on a solid surface through an enzyme-linked reagent.

A short description of series [2]: Cytotoxicity against BALB/c mouse TH2 cells after 48 hrs by Trypan blue assay. The format is cell-based. To be noted: read-out: LD50. The procedure, abridged:
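Splenocytes from OVA/alum-immunized female Balb-C mice (6-8 weeks) in RPMI-1640 at 1.3 × 10^6 cells/mL, exposed to compound in DMSO with OVA allergen for 48 h. Adherent cells stained with trypan blue and counted visually on a hemocytometer to assess viability.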

Series [3] can be described thus: Inhibition of pro-inflammatory cytokine IL13 production in ovalbumin-stimulated BALB/c mouse TH2 cells after 48 hrs by sandwich-ELISA. The format is functional, cell-based. The conditions noted are these: TH2, 48 h. The procedure, abridged:
(§1)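 Splenocytes from female Balb-C mice (6-8 weeks) immunized subcutaneously weekly for four weeks with 25 µg OVA adsorbed to 1 mg alum in PBS. Cells in RPMI-1640 at 1.3 × 10^6 cells/mL, given compound in DMSO plus OVA allergen; DMSO and DMSO+OVA replicate wells as controls. After 48 h incubation, supernatant cytokine measured by colorimetric sandwich ELISA.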

Series [4] is described as follows: Inhibition of pro-inflammatory cytokine IL5 production in ovalbumin-stimulated BALB/c mouse TH2 cells after 48 hrs by sandwich-ELISA. Type of series: functional, cell-based. The conditions noted are these: TH2, 48 h. An outline of the steps:
as §1

Series [5] in a line: Inhibition of pro-inflammatory cytokine TNFalpha production in ovalbumin-stimulated BALB/c mouse APC at 10 nM after 48 hrs by sandwich-ELISA relative to control. The format is functional. Also on record: scale not given: the % may be the effect or the level left. An outline of the steps:
as §1

Series [6] is described as follows: Inhibition of pro-inflammatory cytokine IL1 production in ovalbumin-stimulated BALB/c mouse APC at 10 nM after 48 hrs by sandwich-ELISA relative to control. The format is functional. Also on record: scale not given: the % may be the effect or the level left. The procedure, abridged:
as §1

Series [7] can be described thus: Therapeutic index, ratio of LD50 for BALB/c mouse TH2 cells to IC50 for pro-inflammatory cytokine production in BALB/c mouse TH2 cells. Type of series: cell-based. The conditions noted are these: read-out: TI. The procedure, abridged:
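Splenocytes came from OVA/alum-immunised female BALB/c mice (25 µg OVA s.c. weekly for 4 weeks) and were held at 1.3 × 10^6 cells/mL in RPMI-1640. They were exposed to compound in DMSO with OVA for 48 h, with DMSO ± OVA control wells. Cytokines in the supernatant were measured by sandwich ELISA. Viability of adherent cells was scored by trypan blue hemocytometer counting.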

The molecule `C[C@@H]1C[C@H]2[C@@H]3CCC4=CC(=O)C=C[C@]4(C)[C@@]3(F)[C@@H](O)C[C@]2(C)[C@@]1(O)C(=O)CO` [DEXAMETHASONE] returned an Activity in series [1] of over 80%. Besides, the CC50 at 48 h in series [2] was over 7100 nM. For the same molecule, the IC50 in series [3] and in series [4] was 5 nM throughout.

Turning to `CC(=O)O[C@H]1[C@H](C)OC(=O)[C@@H](NC(=O)c2cccc(NC=O)c2O)[C@@H](C)OC(=O)[C@@H]1Cc1ccccc1` [SPLENOCIN A], the CC50 at 48 h in series [2] was over 1800 nM. The IC50 in series [4] worked out at 3.1 nM.

For the molecule `CC(C)C(=O)O[C@H]1[C@H](C)OC(=O)[C@@H](NC(=O)c2cccc(NC=O)c2O)[C@@H](C)OC(=O)[C@@H]1Cc1ccccc1` [SPLENOCIN B], the Activity in series [1] is recorded as over 80%; in series [5] it was 75%; in series [6] it was 85%. Also, the CC50 at 48 h in series [2] was over 1700 nM. The IC50 in series [3] turned out to be 1.6 nM; in series [4], 1.8 nM. Further, the selectivity ratio in series [7] is over 500.

For `CCC(C)C(=O)O[C@H]1[C@H](C)OC(=O)[C@@H](NC(=O)c2cccc(NC=O)c2O)[C@@H](C)OC(=O)[C@@H]1Cc1ccccc1` (some centres undefined) [SPLENOCIN C], in series [2], the CC50 at 48 h was over 560 nM. Further, the IC50 in series [3] turned out to be 7.3 nM; in series [4], 6.7 nM.

As for `CC[C@H]1C(=O)O[C@H](C)[C@H](NC(=O)c2cccc(NC=O)c2O)C(=O)O[C@@H](C)[C@@H]1OC(=O)c1ccccc1` [SPLENOCIN D], the CC50 at 48 h in series [2] was over 550 nM. The IC50 in series [3] was found to be 43.7 nM; in series [4], 47.9 nM.

For the molecule `CCCC[C@H]1C(=O)O[C@H](C)[C@H](NC(=O)c2cccc(NC=O)c2O)C(=O)O[C@@H](C)[C@@H]1OC(=O)c1ccccc1` [SPLENOCIN E], in series [2], the CC50 at 48 h was over 570 nM. Besides, the IC50 in series [3] stood at 15.9 nM; in series [4], 16.6 nM.

`CCCCC[C@H]1C(=O)O[C@H](C)[C@H](NC(=O)c2cccc(NC=O)c2O)C(=O)O[C@@H](C)[C@@H]1OC(=O)c1ccccc1` [SPLENOCIN F]: the CC50 at 48 h in series [2] was over 560 nM. Moreover, the half-inhibitory concentration (IC50) in series [3] stood at 6.8 nM; in series [4], 9.4 nM.

Consider `CCCCCC[C@H]1C(=O)O[C@H](C)[C@H](NC(=O)c2cccc(NC=O)c2O)C(=O)O[C@@H](C)[C@@H]1OC(=O)c1ccccc1` [SPLENOCIN G], for which the CC50 at 48 h in series [2] is over 550 nM. Moreover, the results for the IC50 in series [3] and in series [4] were 5.2 nM and 5 nM, respectively. Also, the Activity came to 75% in series [5] and 85% in series [6].

As for `CCCCC(C)C[C@H]1C(=O)O[C@H](C)[C@H](NC(=O)c2cccc(NC=O)c2O)C(=O)O[C@@H](C)[C@@H]1OC(=O)c1ccccc1` (some centres undefined) [SPLENOCIN H], the CC50 at 48 h in series [2] is over 1600 nM. The figures for the IC50 in series [3] and in series [4] were 5.1 nM and 4.3 nM, respectively.

As for `C[C@@H]1OC(=O)[C@@H](NC(=O)c2cccc(NC=O)c2O)[C@@H](C)OC(=O)[C@H](Cc2ccccc2)[C@H]1OC(=O)c1ccccc1` [SPLENOCIN I], in series [2], the CC50 at 48 h is over 540 nM. Further, the IC50 in series [3] is 15.2 nM; in series [4], 15.8 nM.

`C[C@@H]1OC(=O)[C@@H](NC(=O)c2cccc(NC=O)c2O)[C@@H](C)OC(=O)[C@H](Cc2ccccc2)[C@H]1O` [SPLENOCIN J]: in series [2], the CC50 at 48 h was over 6000 nM. Moreover, the IC50 in series [3] stood at 826 nM; in series [4], 1020 nM.

Usually IC50 stands for the midpoint of a concentration-inhibition curve.
